In ChEMBL document CHEMBL4819129, “Design, synthesis and lipid-lowering activities of penipyridone derivatives” (Bioorg Med Chem, 2021):
Active and inactive are the calls of the source. The calls are words filed in the database; no cut-off is given here.

What was measured:
HepG2 [1] = assay: Hypolipidemic activity in human HepG2 cells assessed as inhibition of oleic acid-induced lipid accumulation at 10 uM; format: functional, cell-based
How it was run: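 Oleic acid-induced lipid accumulation in HepG2; cells given 100 μM oleic acid with or without compound at 10 μM in DMSO; DMSO-only and OA-only controls, Simvastatin 10 μM positive control. Lipid quantified by oil red O staining. Mean ± SD, n = 4–6, at least three independent experiments.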

HepG2 [2] = assay: Cytotoxicity against human HepG2 cells assessed as reduction in cell viability at 100 uM by MTT assay; format: cell-based; conditions: hepg2, 100 µM
How it was run: (§1)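 MTT viability in HepG2 seeded at 1.2 × 10⁴ cells/well, grown 24 h, then given serial dilutions from DMSO stocks (0.22 μm-filtered) in DMEM + 10% FBS, DMSO as control; 48 h at 37 °C. MTT 5 mg/mL in PBS added for 4 h, formazan dissolved in 10% SDS/0.01 N HCl, A490 read; DMSO wells = 100% viable. Mean ± SD, n = 6.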

HepG2 [3] = assay: Cytotoxicity against human HepG2 cells assessed as reduction in cell viability at 400 uM incubated for 48 hrs by MTT assay; format: cell-based; conditions: hepg2, 48 h; how it was run: as §1
HepG2 [4] = assay: Hypolipidemic activity in human HepG2 cells assessed as inhibition of oleic acid-induced triglyceride accumulation at 10 uM after 24 hrs; format: functional, cell-based
How it was run: (§2)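 HepG2 in 12-well plates at 2 × 10⁵ cells/well, 37 °C; after 24 h, co-treated 24 h with 100 μmol/L oleic acid plus compound (DMSO vehicle) or Simvastatin 10 μM. Cells rinsed twice in PBS, lysed on ice 20 min, and triglyceride and total cholesterol contents measured. OA-only cells served as reference. Mean ± SD, n = 4.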

HepG2 [5] = assay: Hypolipidemic activity against oleic acid-induced lipid accumulation in human HepG2 cell model assessed as decrease in triglycerides level at 10 uM measured after 24 hrs; format: functional; parameters: scale not given: the % may be the effect or the level left; how it was run: as §2
HepG2 [6] = assay: Hypolipidemic activity against oleic acid-induced lipid accumulation in human HepG2 cell model assessed as decrease in total cholestrol level at 10 uM measured after 24 hrs; format: functional; parameters: scale not given: the % may be the effect or the level left; how it was run: as §2
HepG2 [7] = assay: Hypolipidemic activity against oleic acid-induced lipid accumulation in human HepG2 cell model assessed as decrease in triglycerides level at 20 uM measured after 24 hrs; format: functional; parameters: scale not given: the % may be the effect or the level left; how it was run: as §2
HepG2 [8] = assay: Hypolipidemic activity against oleic acid-induced lipid accumulation in human HepG2 cell model assessed as decrease in total cholestrol level at 20 uM measured after 24 hrs; format: functional; parameters: scale not given: the % may be the effect or the level left; how it was run: as §2
HepG2 [9] = assay: Hypolipidemic activity against oleic acid-induced lipid accumulation in human HepG2 cell model assessed as decrease in total cholestrol level at 5 uM measured after 24 hrs; format: functional; parameters: scale not given: the % may be the effect or the level left; how it was run: as §2
HepG2 [10] = assay: Hypolipidemic activity in human HepG2 cells assessed as reduction in OA-induced lipid accumulation incubated for 1 hrs by Oil Red O staining based assay; format: functional, cell-based; conditions: time 24.0 hrs, in the assay text read “24 hrs” for “1 hrs”
How it was run: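 Oil red O: HepG2 fixed in 10% neutral formalin 1 h at room temperature, PBS-washed, stained 1 h with 0.5% oil red O in 60% isopropanol, water-washed and imaged (40×). For quantification, stained lipid droplets (30 min) washed with 70% ethanol and absorbance read at 358 nm.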

## CCOC(=O)COc1cc([C@@H](OC(C)=O)c2ccccc2)ncc1C(N)=O
HepG2 [1]
  Activity: Active
HepG2 [2]
  Activity: Non-Toxic
HepG2 [3]
  Activity: Non-Toxic
HepG2 [4]
  Activity: Active

## CC(=O)O[C@@H](c1ccccc1)c1cc(=O)c(C(N)=O)cn1CCN(C)C
HepG2 [1]
  Activity: Active
HepG2 [2]
  Activity: Non-Toxic

## NC(=O)c1cn(CCO)c(-c2ccccc2)cc1=O
HepG2 [1]
  Activity: Active
HepG2 [2]
  Activity: Non-Toxic

## COc1ccc(Cn2cc(C(N)=O)c(=O)cc2[C@@H](OC(C)=O)c2ccccc2)cc1
HepG2 [1]
  Activity: inactive

## COCCOc1cc([C@@H](OC(C)=O)c2ccccc2)ncc1C(N)=O
HepG2 [1]
  Activity: inactive

## CC(=O)O[C@@H](c1ccccc1)c1cc(OCCO)c(C(N)=O)cn1
HepG2 [1]
  Activity: Active
HepG2 [3]
  Activity: Non-Toxic
HepG2 [4]
  Activity: Active

## CC(=O)O[C@@H](c1ccccc1)c1cc(OCc2cc(C(F)(F)F)cc(C(F)(F)F)c2)c(C(N)=O)cn1
HepG2 [1]
  Activity: inactive

## NC(=O)c1cnc([C@@H](O)c2ccccc2)cc1OCCO
HepG2 [1]
  Activity: inactive

## CC(=O)O[C@@H](c1ccccc1)c1cc(=O)c(C(=O)NC(=O)CC(C)C)cn1CCO
HepG2 [1]
  Activity: Active

## CCC(C)(C)C(=O)O[C@H]1C[C@@H](C)C=C2C=C[C@H](C)[C@H](CC[C@@H]3C[C@@H](O)CC(=O)O3)[C@H]21 [SIMVASTATIN]
HepG2 [5]
  Activity: 29.1%
HepG2 [6]
  Activity: 12.1%

## CC(=O)O[C@H](c1ccccc1)c1cc(OCCO)c(C(N)=O)cn1
HepG2 [1]
  Activity: inactive

## CC(C)CC(=O)O[C@@H](c1ccccc1)c1cc(OCCO)c(C(N)=O)cn1
HepG2 [1]
  Activity: inactive

## CC(=O)O[C@@H](c1ccccc1)c1cc(=O)c(C(N)=O)cn1CCN1CCCCC1
HepG2 [1]
  Activity: Active

## CC(=O)O[C@@H](c1ccccc1)c1cc(=O)c(C(N)=O)cn1Cc1ccccc1
HepG2 [1]
  Activity: inactive

## CC(=O)O[C@@H](c1ccccc1)c1cc(=O)c(C(N)=O)cn1CCN1CCCC1
HepG2 [1]
  Activity: Active

## CC(=O)O[C@@H](c1ccccc1)c1cc(OCc2ccccc2)c(C(N)=O)cn1
HepG2 [1]
  Activity: inactive

## CC(=O)O[C@@H](c1ccccc1)c1cc(OCCN(C)C)c(C(N)=O)cn1
HepG2 [1]
  Activity: Active
HepG2 [2]
  Activity: Non-Toxic

## CC(=O)O[C@@H](c1ccccc1)c1cc(=O)c(C(N)=O)cn1Cc1cc(C(F)(F)F)cc(C(F)(F)F)c1
HepG2 [1]
  Activity: inactive

## CC(=O)O[C@@H](c1ccccc1)c1cc(OCCO)c(C(=O)N(C)C)cn1
HepG2 [1]
  Activity: inactive

## CC(=O)O[C@@H](c1ccccc1)c1cc(OCCN2CCCC2)c(C(N)=O)cn1
HepG2 [1]
  Activity: Active

## CC(=O)O[C@@H](c1ccccc1)c1cc(OCCN2CCOCC2)c(C(N)=O)cn1
HepG2 [1]
  Activity: Active
HepG2 [2]
  Activity: Non-Toxic

## CC(=O)O[C@@H](c1ccccc1)c1cc(OCCN2CCSCC2)c(C(N)=O)cn1
HepG2 [1]
  Activity: Active
HepG2 [2]
  Activity: Non-Toxic
HepG2 [3]
  Activity: Non-Toxic
HepG2 [4]
  Activity: Active
HepG2 [7]
  Activity: 30.2%
HepG2 [8]
  Activity: 14.8%
HepG2 [9]
  Activity: 12.8%
HepG2 [10]
  Activity: Dose-Dependent Effect

## COCCn1cc(C(N)=O)c(=O)cc1[C@@H](OC(C)=O)c1ccccc1
HepG2 [1]
  Activity: inactive

## CC(C)CC(=O)O[C@@H](c1ccccc1)c1cc(=O)c(C(N)=O)cn1CCO
HepG2 [1]
  Activity: inactive

## NC(=O)c1cnc(Cc2ccccc2)cc1OCCO
HepG2 [1]
  Activity: Active
HepG2 [2]
  Activity: Non-Toxic
